Measurements from PubChem BioAssay AID504667 (Broad Institute, 2011).
“And” between values parts separate entries of the source, which are not always exact repeats. Equal values may be shown once. Results filed as inconclusive are left out. The source made the active and inactive calls.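 The calls were made as follows: active = signal drops with a fitted half-maximal dose within ten times the top tested dose, in every replicate test; inconclusive = replicate tests disagree, or flat partial drop, or poor fit; inactive = the rest, including effects in the wrong direction.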

Test system: HMLE_shECad viability, CellTiter-Glo luminescence, 72 h
Assay: growth inhibition of breast cancer stem-like cells, dose response, cell-based, HMLE_shECad, CellTiter-Glo luminescence, dry powder, set 6 (AID 504667)
Conditions: not given
Procedure, shortened: (§1)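 Measured by: CellTiter-Glo ATP luminescence, reagent diluted 1:3 in PBS, 12 min / System: HMLE_shECad cells, stable E-cadherin knockdown, EMT-induced, CSC-like / Schedule: ≥4 h cell attachment, ~72 h compound exposure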
Work on `CC(C)c1ccc(/C=C/C(=O)N(C)C2=NCCS2)cc1` yielded an AC50 of 20.9 µM.
For `Cc1cccc(OCc2ccc(C(=O)Nc3nc(C)cs3)o2)c1`, the AC50 was 0.123 µM and 0.596 µM.
For `Cc1csc(NC(=O)c2ccoc2COc2ccccc2)n1`, the AC50 was 16.6 µM.
Work on `O=C(COc1ccc(Cl)cc1Cl)N/N=C/c1ccc[nH]1` yielded an AC50 of 3.8 µM.
`Cc1csc(NC(=O)c2ccc(COc3ccccc3S(C)(=O)=O)o2)n1` showed an AC50 of 20.9 µM.
`CCc1ccc(/C=C/C(=O)NC2=NCCS2)cc1` gave an AC50 of 2.33 µM.
`O=C(Nc1nc(C(F)(F)F)cs1)c1ccc(COc2ccccc2)o1` gave an AC50 of 13.8 µM.
Work on `O=C(COc1c(Cl)cc(Cl)cc1Cl)N/N=C/c1ccc[nH]1` yielded an AC50 of 1.51 µM.
With `Cc1csc(NC(=O)c2ccc(COc3cccc(Cl)c3)o2)n1` the AC50 was 0.5 µM.
In the case of `CC(C)c1ccc(/C=C/C(=O)Nc2cncs2)cc1`, the AC50 is reported as 6.44 µM.
With `Cc1csc(NC(=O)c2ccc(COC3CCCCC3)o2)n1` the AC50 was 13.6 µM.
In the case of `Cc1csc(NC(=O)c2ccc(COc3ccccc3)o2)n1`, the AC50 is reported as 1.05 µM.
In the case of `Cc1csc(NC(=O)c2ccc(COc3ccccc3F)o2)n1`, the AC50 is reported as 0.007 µM.
`Cc1ccc(OCc2ccc(C(=O)Nc3nc(C)cs3)o2)cc1` showed an AC50 of 2.04 µM.
In the case of `Cc1cc(Br)ccc1OCC(=O)N/N=C/c1ccc[nH]1`, the AC50 is reported as 3.22 µM.
For `CCOc1cccc(OCc2ccc(C(=O)Nc3nc(C)cs3)o2)c1`, the AC50 was 0.896 µM.
With `Cc1cc(C)c(OCC(=O)N/N=C/c2ccc[nH]2)c(C)c1` the AC50 was 4.45 µM.
`CC(C)Cc1ccc(/C=C/C(=O)NC2=NCCS2)cc1` gave an AC50 of 0.386 µM.
Compound `Cc1csc(NC(=O)c2ccc(COC3CCCC3)o2)n1` has an AC50 of 28.3 µM.
Compound `Cc1csc(NC(=O)c2ccc(COc3cc(Cl)ccc3Cl)o2)n1` has an AC50 of 0.024 µM.
In the case of `Cc1csc(NC(=O)c2ccc(CCc3ccccc3)o2)n1`, the AC50 is reported as 0.794 µM.
`Cc1csc(NC(=O)c2ccc(COc3cccc(F)c3)o2)n1` showed an AC50 of 3.25 µM.
Work on `N#Cc1ccc(/C=C/C(=O)NC2=NCCS2)cc1` yielded an AC50 of 24.6 µM.
For `COc1ccc(/C=C/C(=O)NC2=NCCS2)c(OC)c1`, the AC50 was 10.4 µM.
With `Cc1csc(NC(=O)c2ccc(COCc3ccccc3)o2)n1` the AC50 was 4.92 µM.
`Cc1csc(NC(=O)c2ccc(COc3ccccn3)o2)n1` gave an AC50 of 9.4 µM.
`Cc1csc(NC(=O)c2ccc(CNc3ccccn3)o2)n1` showed an AC50 of 7.55 µM.
With `Cc1csc(NC(=O)c2ccc(COc3cccc(Oc4ccccc4)c3)o2)n1` the AC50 was 0.388 µM.
`Cc1csc(NC(=O)c2ccc(CNc3ccccc3)o2)n1` showed an AC50 of 0.38 µM.
In the case of `COc1ccc(Cl)c(OCc2ccc(C(=O)Nc3nc(C)cs3)o2)c1`, the AC50 is reported as 0.08 µM.
Work on `Cc1csc(NC(=O)c2coc(COc3ccccc3)c2)n1` yielded an AC50 of 1.27 µM.
`N#Cc1csc(NC(=O)c2ccc(COc3ccccc3)o2)n1` showed an AC50 of 13.7 µM.
`Cc1csc(NC(=O)c2ccc(COc3cccc(OC(F)(F)F)c3)o2)n1` showed an AC50 of 0.162 µM.
In the case of `COc1cccc(OCc2ccc(C(=O)Nc3nc(C)cs3)o2)c1`, the AC50 is reported as 0.223 µM.
With `Cc1csc(NCc2ccc(COc3ccccc3)o2)n1` the AC50 was 28.8 µM.
In the case of `COc1ccc(OCc2ccc(C(=O)Nc3nc(C)cs3)o2)c(F)c1`, the AC50 is reported as 3.35 µM.
`CC(C)c1ccc(/C=C/C(=O)NC2=NCCS2)cc1` gave an AC50 of 3.23 µM.

Test system: not listed separately
Assay: as above
Conditions: HMLE_shECad viability, CellTiter-Glo luminescence, 72 h; at 19.5 µM (top of the series)
Procedure, shortened: as §1
For `Cc1csc(NC(=O)c2ccc(COC(C)(C)C)o2)n1`, the activity change, negative = inhibition was -7.02% (inactive).
For `CC(C)NC(=O)c1ccc(COc2ccccc2)o1`, the activity change, negative = inhibition was -15.6% (inactive).
With `Cc1csc(NC(=O)c2ccc(COc3cccc(S(C)(=O)=O)c3)o2)n1` the activity change, negative = inhibition was -5.39% (inactive).
In the case of `O=C(Nc1nncs1)c1ccc(COc2ccccc2)o1`, the activity change, negative = inhibition is reported as -0.185% (inactive).
With `CNC(=O)c1csc(NC(=O)c2ccc(COc3ccccc3)o2)n1` the activity change, negative = inhibition was -0.72% (inactive).
In the case of `CC(C)c1ccc(/C=C/C(=O)Nc2nc3ccccc3s2)cc1`, the activity change, negative = inhibition is reported as -8.38% (inactive).
For `CCN(CC)C(=O)c1ccc(COc2ccccc2)o1`, the activity change, negative = inhibition was -1.82% (inactive).
In the case of `COCc1ccc(C(=O)Nc2nc(C)cs2)o1`, the activity change, negative = inhibition is reported as -7.05% (inactive).
With `C/C(=C\C(=O)NC1=NCCS1)c1ccc(CC(C)C)cc1` the activity change, negative = inhibition was -2.19% (inactive).

Same assay, conditions: HMLE_shECad viability, CellTiter-Glo luminescence, 72 h; at 30 µM (top of the series)
In the case of `COc1ccc2nc(NC(=O)c3ccc(COc4ccccc4)o3)sc2c1`, the activity change, negative = inhibition is reported as -14.7% (inactive).
With `Cc1csc(NC(=O)c2cocc2COc2ccccc2)n1` the activity change, negative = inhibition was -3.35% (inactive).
With `O=C(Nc1nc2cc(F)ccc2s1)c1ccc(COc2ccccc2)o1` the activity change, negative = inhibition was -21.2% (inactive).
With `COc1ccc(OC)c2sc(NC(=O)c3ccc(COc4ccccc4)o3)nc12` the activity change, negative = inhibition was -5.85% (inactive).
In the case of `Cc1ccc2cc(C(=O)NC3=NCCS3)n(C)c2c1`, the activity change, negative = inhibition is reported as -5.01% (inactive).
